For orientation: inhibition means the drop in the measured response relative to a control, in per cent. A lower inhibition goes with little suppression.

The text below walks through data of ChEMBL document CHEMBL1122517, “2-Phenylindoles. Relationship between structure, estrogen receptor affinity, and mammary tumor inhibiting activity in the rat” (1984).

Experiment [1] is filed under the species Rattus norvegicus. Put plainly: Formation of new DMBA-induced mammary carcinoma tumors in rats at 1.8 mg dose. It is filed as functional. A digest of the protocol: (§1)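 DMBA-induced tumors in Sprague-Dawley rats, entered when tumor area exceeded 140 mm². Dose per kg was given sc in olive oil, daily Monday to Thursday with a double dose Friday. Tumors were measured by calipers twice weekly. Tumor number was counted at the start of the test. Complete remission meant the tumor was no longer palpable. Partial remission meant reduction to ≤50% of initial size. New tumor appearance was recorded.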

In experiment [2] the target is T1, Estrogen receptor (Mus musculus) (UniProt O08537+P19785). Put plainly: Percentage inhibition of uterotrophic activity at 125 ug dose. It is filed as functional. A digest of the protocol:
(§2)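 Antiuterotrophic test in immature 19-day-old female NMRI mice (n=10), dosed sc on 3 consecutive days with 0.4 µg estrone per animal per day plus compound in olive oil. Uterine dry weight/body weight ×100 was read 24 h after the last dose. Inhibition % = 100 − [(E_S,T − E_V)/(E_S − E_V)]×100.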

Experiment [3] addresses T1, Estrogen receptor (Mus musculus). As to the kind of experiment: Percentage inhibition of uterotrophic activity at 25 ug dose. It is filed as functional. In short, it runs like this:
as §2

Experiment [4] shares this target. Put plainly: Uterotrophic activity in mice as uterus dry weight (mg)/body weight (g) *100 at 1 ug dose. It is filed as functional, tissue-based. In short, it runs like this:
(§3)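 Immature 19-day-old female NMRI mice, groups of 10. Compound dose per animal in olive oil (50 µL) sc on 3 consecutive days. Mice were killed 24 h after the last injection. Uteri were Bouin-fixed 20 h, cleaned, washed with alcoholic LiCl, and dried at 100 °C for 24 h. Effect = uterine dry weight (mg)/body weight (g) ×100; mean ± SD.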

For experiment [5], the species on record is Rattus norvegicus. As to the kind of experiment: Percent unchanged DMBA-induced mammary carcinoma tumors in rats at 1.8 mg dose. In kind it is functional. A digest of the protocol: (§4)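 Female Sprague-Dawley rats, 50 days old, given a single 20 mg DMBA dose in 1 mL olive oil by gavage. Rats were palpated twice weekly from day 30, and those without tumors by day 70 were discarded. Rats were randomized once tumor area exceeded 140 mm². Drug dose was per kg in olive oil (1 mL/kg) sc, single dose Mon–Thu and double dose Fri. Tumor area (caliper, two perpendicular axes) and body weight were measured twice weekly.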

Experiment [6] is filed under the species Rattus norvegicus. As to the kind of experiment: Change in DMBA-induced mammary carcinoma tumor area in rats at 1.8 mg dose; -75-656. It is filed as functional. A digest of the protocol: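 Female Sprague-Dawley rats got one 20 mg DMBA dose by gavage at 50 days old and were palpated twice weekly from day 30. Rats were randomized once tumor area exceeded 140 mm². Dose (per kg) was given sc in olive oil, once daily Monday to Thursday and doubled on Friday. Tumor area was taken from caliper measurements of two perpendicular axes, twice weekly. Change per animal is given as median % and range.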

Experiment [7] is filed under the species Rattus norvegicus. Put plainly: Change in body weight of DMBA-induced mammary carcinoma tumor bearing rats at 1.8 mg dose. It is filed as functional. In short, it runs like this:
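DMBA-induced tumor-bearing Sprague-Dawley rats (20 mg DMBA by gavage at 50 days old), randomized when tumor area exceeded 140 mm². Dose per kg was given sc in olive oil, single dose daily Monday to Thursday, double dose Friday. Body weight was measured twice weekly. Read-out was % change in body weight.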

In experiment [8] the target is T1, Estrogen receptor (Mus musculus). As to the kind of experiment: Anti-uterotrophic activity in mice as uterus dry weight (mg)/body weight (g) *100 at 5 ug dose. It is filed as functional, tissue-based. A digest of the protocol:
(§5)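 Immature female NMRI mice, 19 days old, groups of 10, given sc injections on 3 consecutive days. Each injection held 0.4 μg estrone plus the indole dose per animal, in olive oil (50 μL). Killed 24 h after the last injection. Uteri were fixed in Bouin solution, washed, and dried 24 h at 100 °C. Read-out was uterine dry weight (mg)/body weight (g) × 100, mean ± SD.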

Experiment [9] shares this target. As to the kind of experiment: Uterotrophic activity in mice as uterus dry weight (mg)/body weight (g) *100 at 125 ug dose. In kind it is functional, tissue-based. In short, it runs like this: as §3
For experiment [10] the target is unchanged. Put plainly: Anti-uterotrophic activity in mice as uterus dry weight (mg)/body weight (g) *100 at 25 ug dose. In kind it is functional, tissue-based. In short, it runs like this: as §5
The species entered for experiment [11] is Rattus norvegicus. As to the kind of experiment: Partial remission (%) of DMBA-induced mammary carcinoma tumors in rats at 1.8 mg dose. It is filed as functional. In short, it runs like this: as §1
Experiment [12] concerns the target T1, Estrogen receptor (Mus musculus). As to the kind of experiment: Uterotrophic activity in mice as uterus dry weight (mg)/body weight (g) *100 at 25 ug dose. It is filed as functional, tissue-based. In short, it runs like this: as §3
Experiment [13] shares this target. Put plainly: Anti-uterotrophic activity in mice as uterus dry weight (mg)/body weight (g) *100 at 1 ug dose. In kind it is functional, tissue-based. In short, it runs like this:
as §5

For experiment [14], the species on record is Rattus norvegicus. As to the kind of experiment: Number of DMBA-induced mammary carcinoma tumors in rats at 1.8 mg dose. It is filed as functional. A digest of the protocol:
as §1

In experiment [15] the target is T1, Estrogen receptor (Mus musculus). Put plainly: Uterotrophic activity in mice as uterus dry weight (mg)/body weight (g) *100 at 5 ug dose. In kind it is functional, tissue-based. In short, it runs like this:
as §3

Experiment [16] is filed under the species Rattus norvegicus. Put plainly: Percent progressive DMBA-induced mammary carcinoma tumors in rats at 1.8 mg dose. It is filed as functional. A digest of the protocol:
as §4

Experiment [17] deals with T1, Estrogen receptor (Mus musculus). As to the kind of experiment: Anti-uterotrophic activity in mice as uterus dry weight (mg)/body weight (g) *100 at 125 ug dose. In kind it is functional, tissue-based. A digest of the protocol: as §5

Values joined by “and” are separate entries in the source; they are usually repeats but may differ in a detail not shown here. Equal values may be shown once.

T1 sequence (O08537 whole entry, looked up): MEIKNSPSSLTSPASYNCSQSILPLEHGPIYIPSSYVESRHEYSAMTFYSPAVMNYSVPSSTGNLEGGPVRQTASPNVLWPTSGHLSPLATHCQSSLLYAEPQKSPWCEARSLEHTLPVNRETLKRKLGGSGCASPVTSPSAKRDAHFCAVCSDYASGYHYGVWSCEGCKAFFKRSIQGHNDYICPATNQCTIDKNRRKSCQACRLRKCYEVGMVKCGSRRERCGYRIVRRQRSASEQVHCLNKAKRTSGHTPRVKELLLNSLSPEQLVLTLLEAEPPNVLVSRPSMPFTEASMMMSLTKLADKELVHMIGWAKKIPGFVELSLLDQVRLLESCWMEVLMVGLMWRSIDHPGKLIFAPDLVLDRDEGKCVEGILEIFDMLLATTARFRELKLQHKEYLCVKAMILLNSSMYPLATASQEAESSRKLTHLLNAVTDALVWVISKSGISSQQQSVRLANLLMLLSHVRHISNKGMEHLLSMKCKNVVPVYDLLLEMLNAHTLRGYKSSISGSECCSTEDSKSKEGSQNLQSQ
T1 sequence (P19785 whole entry, looked up): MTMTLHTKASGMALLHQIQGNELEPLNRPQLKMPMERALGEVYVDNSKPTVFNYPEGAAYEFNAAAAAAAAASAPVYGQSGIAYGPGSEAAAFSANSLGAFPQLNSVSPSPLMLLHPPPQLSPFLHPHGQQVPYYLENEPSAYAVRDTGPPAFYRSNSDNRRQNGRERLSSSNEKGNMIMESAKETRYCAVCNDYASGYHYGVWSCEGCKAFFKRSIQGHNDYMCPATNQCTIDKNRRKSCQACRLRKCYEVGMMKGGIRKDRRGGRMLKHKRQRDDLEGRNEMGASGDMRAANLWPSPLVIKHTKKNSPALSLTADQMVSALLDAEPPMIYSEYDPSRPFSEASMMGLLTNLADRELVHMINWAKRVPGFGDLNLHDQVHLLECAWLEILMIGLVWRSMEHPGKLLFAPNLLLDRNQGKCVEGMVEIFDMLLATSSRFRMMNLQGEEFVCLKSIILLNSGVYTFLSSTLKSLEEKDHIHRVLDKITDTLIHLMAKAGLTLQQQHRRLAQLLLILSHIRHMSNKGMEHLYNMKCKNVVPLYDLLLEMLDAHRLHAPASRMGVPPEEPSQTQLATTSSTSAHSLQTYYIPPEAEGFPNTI

Molecule `CCn1c(-c2ccc(OC(C)=O)cc2)c(C)c2cc(OC(C)=O)ccc21` [ZINDOXIFENE] registered a New tumors in [1] of 25. In addition, the inhibition in experiment [2] was 25% and 46%; in [3], 45%. Also, the Uterotrophic effect was 16.4 in experiment [4]; 19.5 and 30.5 in experiment [9]; 17.9 and 21 in experiment [12]; 14.1 and 19.6 in [15]. This molecule yielded a Static tumors in experiment [5] of 14%. In addition, the “Change of tumor area” value in experiment [6] is given as -75%. The “Change of body weight” value in experiment [7] is listed as 1%. In addition, the Anti-uterotrophic effect in experiment [8] is 46.3 and 50.4; in [10], 53.5 and 33.5; in experiment [13], 38.5 and 51.1; in experiment [17] it was 37.8 and 33. Further, the Partial remission in [11] is 12%. The same molecule had a No. of tumors in [14] of 33. The molecule further displayed a Progressed tumors in experiment [16] of 55%.
